Measurements pooled from the literature.
Lines come from different studies, so protocols differ. In brackets after ≈: the same amount, converted by molar mass.

CN[C@@H]1[C@H](O)[C@H](NC)[C@H]2O[C@@]3(O)C(=O)C[C@@H](C)O[C@H]3O[C@@H]2[C@H]1O — MIC (Burkholderia cepacia; microbial growth, broth dilution; ATCC25416): 50 µg/mL (≈ 150 µM)
CCC1(c2ccc(N)cc2)CCC(=O)NC1=O (stereo not shown) — IC50 (MCF-10A; cell growth or viability, CCK-8; 48 h): > 50 µM
CCCCCCC/C=C/C(=O)N1C(=O)/C(=C(\O)c2ccc(OCOCCOC)cc2)C(=O)C1CC(C)C (stereo not shown) — MIC (Burkholderia cepacia; microbial growth; ATCC25416): > 200 µg/mL
Cc1ccc(Cl)c(Nc2ccccc2C(=O)O)c1Cl — inhibition (human PBMC; cell migration; 10 µM): 100%
C=C(CCC=C(C)C)[C@H]1CC[C@H]2[C@@H]3CCC4=CC(=O)CC[C@]4(C)[C@H]3CC[C@@]12C — IC50 (Leishmania mexicana; parasite growth; 48 h, promastigote): 30 µM
COc1cc2c3c(n(CCCNCCO)c(=O)c2cc1OC)-c1cc2c(cc1C3=O)OCO2 — GI50 (SN12C; cell growth or viability): < 0.01 µM
CCCCCCC/C=C/C(=O)N1C(=O)/C(=C(\O)CCCC)C(=O)C1CC(C)C (stereo not shown) — MIC (Burkholderia cepacia; microbial growth; ATCC25416): > 200 µg/mL
O=C(Oc1ccc(I)cc1)[c-]1cccc1.[Fe+2].c1cc[cH-]c1 — IC50 (MCF-10A; cell growth or viability, MTT; 72 h): 7 µM
CCCCCCCCCCCCCCCC(=O)N(C)[C@H](CO)C(=O)N[C@H](C)C(=O)NCC(=O)N(C)[C@@H]1C(=O)N[C@@H](C)C(=O)N[C@H](C(=O)O)Cc2ccc(O)c(c2)-c2cc1ccc2O — MIC (Latilactobacillus sakei; microbial growth): > 128 µg/mL
CCCCCCCCCOc1ccc2[nH]cc(CCN)c2c1 — IC50 (CAL-27; cell growth or viability; 72 h): 4.11 µM
CCCCCCC/C=C/C(=O)N1C(=O)/C(=C(/C)O)C(=O)C1Cc1ccc(O)cc1 (stereo not shown) — MIC (Burkholderia cepacia; microbial growth; ATCC25416): > 200 µg/mL
CC(C)CCC[C@@H](C)[C@H]1CC[C@H]2[C@@H]3CCC4=CC(=O)CC[C@]4(C)[C@H]3CC[C@]12C — IC50 (Leishmania mexicana; parasite growth; 48 h, promastigote): 81 µM
OCCOCCN1CCN(C(c2ccccc2)c2ccc(Cl)cc2)CC1 (stereo not shown) — inhibition (human PBMC; cell migration; 10 µM): 7%
